Source: ChEMBL document CHEMBL3244382, “Structural requirements for antileukemic activity among the naturally occurring and semisynthetic maytansinoids” (J Med Chem, 1978)
≈ marks a conversion by molar mass, not a printed value. Calls of active or inactive are those of the source.

Tests used:
Mus musculus [1] = test: Toxicity in PS mouse allografted with mouse P388 cells assessed as change in body weight at 3.1 ug/kg relative to control; format: organism-based; conditions: in vivo, 0.0031 mg/kg
Procedure, shortened: (§1)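 P388 (PS) leukemia in mice, 6 mice per dose group. Weight change is the difference in grams between treated and control animals. Survivors are recorded on toxicity day, normally 4 days after the first injection.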

Mus musculus [2] = test: Toxicity in PS mouse allografted with mouse P388 cells assessed as survival at 25 ug/kg after 4 days; format: organism-based; conditions: in vivo, 0.025 mg/kg, 96 h
Procedure, shortened: (§2)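 PS (P388) leukemic mice, six started per dose group. Toxicity scored as survivors on the toxicity day over the number of mice started. The toxicity day is normally 4 days after the first injection.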

Mus musculus [3] = test: Toxicity in PS mouse allografted with mouse P388 cells assessed as survival at 100 ug/kg after 4 days; format: organism-based; conditions: in vivo, 0.1 mg/kg, 96 h; procedure, shortened: as §2
Mus musculus [4] = test: Toxicity in PS mouse allografted with mouse P388 cells assessed as change in body weight at 200 ug/kg relative to control; format: organism-based; conditions: in vivo, 0.2 mg/kg; procedure, shortened: as §1
Mus musculus [5] = test: Toxicity in PS mouse allografted with mouse P388 cells assessed as survival at 50 ug/kg after 4 days; format: organism-based; conditions: in vivo, 0.05 mg/kg, 96 h; procedure, shortened: as §2
Mus musculus [6] = test: Toxicity in PS mouse allografted with mouse P388 cells assessed as change in body weight at 100 ug/kg relative to control; format: organism-based; conditions: in vivo, 0.1 mg/kg; procedure, shortened: as §1
Mus musculus [7] = test: Toxicity in PS mouse allografted with mouse P388 cells assessed as survival at 12.5 ug/kg after 4 days; format: organism-based; conditions: in vivo, 0.0125 mg/kg, 96 h; procedure, shortened: as §2
P388 [8] = test: Antitumor activity against mouse P388 cells allografted in PS mouse assessed as median survival time at 100 ug/kg relative to control; format: functional
Procedure, shortened: (§3)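 P388 leukemia (PS) in mice, six mice started per dose group. Read-out is T/C: median survival time of the treated group divided by that of the untreated control group, expressed as a percent. The NIH protocol counts a compound as active when T/C > 125%.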

P388 [9] = test: Antitumor activity against mouse P388 cells allografted in PS mouse assessed as median survival time at 3.1 ug/kg relative to control; format: functional; procedure, shortened: as §3
Mus musculus [10] = test: Toxicity in PS mouse allografted with mouse P388 cells assessed as survival at 200 ug/kg after 4 days; format: organism-based; conditions: in vivo, 0.2 mg/kg, 96 h; procedure, shortened: as §2
Mus musculus [11] = test: Toxicity in PS mouse allografted with mouse P388 cells assessed as survival at 1.6 ug/kg after 4 days; format: organism-based; conditions: in vivo, 0.0016 mg/kg, 96 h; procedure, shortened: as §2
Mus musculus [12] = test: Toxicity in PS mouse allografted with mouse P388 cells assessed as change in body weight at 25 ug/kg relative to control; format: organism-based; conditions: in vivo, 0.025 mg/kg; procedure, shortened: as §1
Mus musculus [13] = test: Toxicity in PS mouse allografted with mouse P388 cells assessed as change in body weight at 50 ug/kg relative to control; format: organism-based; conditions: in vivo, 0.05 mg/kg; procedure, shortened: as §1
P388 [14] = test: Antitumor activity against mouse P388 cells allografted in PS mouse assessed as median survival time at 1.6 ug/kg relative to control; format: functional; procedure, shortened: as §3
Mus musculus [15] = test: Toxicity in PS mouse allografted with mouse P388 cells assessed as survival at 3.1 ug/kg after 4 days; format: organism-based; conditions: in vivo, 0.0031 mg/kg, 96 h; procedure, shortened: as §2
KB = test: Cytotoxicity against human KB cells; format: functional; conditions: read-out: ED50 (the source's name)
P388 [16] = test: Antitumor activity against mouse P388 cells allografted in PS mouse assessed as median survival time at 12.5 ug/kg relative to control; format: functional; procedure, shortened: as §3
Mus musculus [17] = test: Toxicity in PS mouse allografted with mouse P388 cells assessed as change in body weight at 0.8 ug/kg relative to control; format: organism-based; conditions: in vivo, 0.0008 mg/kg
Procedure, shortened: (§4)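 PS (P388 leukemia) mice, six per dose group. Toxicity read as the difference in grams between the weights of treated and control animals.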

P388 [18] = test: Antitumor activity against mouse P388 cells allografted in PS mouse assessed as median survival time at 50 ug/kg relative to control; format: functional; procedure, shortened: as §3
Mus musculus [19] = test: Toxicity in PS mouse allografted with mouse P388 cells assessed as change in body weight at 6.2 ug/kg relative to control; format: organism-based; conditions: in vivo, 0.0062 mg/kg; procedure, shortened: as §1
P388 [20] = test: Antitumor activity against mouse P388 cells allografted in PS mouse assessed as median survival time at 25 ug/kg relative to control; format: functional; procedure, shortened: as §3
Mus musculus [21] = test: Toxicity in PS mouse allografted with mouse P388 cells assessed as change in body weight at 1.6 ug/kg relative to control; format: organism-based; conditions: in vivo, 0.0016 mg/kg; procedure, shortened: as §1
Mus musculus [22] = test: Toxicity in PS mouse allografted with mouse P388 cells assessed as survival at 0.8 ug/kg after 4 days; format: organism-based; conditions: in vivo, 0.0008 mg/kg, 96 h; procedure, shortened: as §2
P388 [23] = test: Antitumor activity against mouse P388 cells allografted in PS mouse assessed as median survival time at 6.2 ug/kg relative to control; format: functional; procedure, shortened: as §3
P388 [24] = test: Antitumor activity against mouse P388 cells allografted in PS mouse assessed as median survival time at 200 ug/kg relative to control; format: functional; procedure, shortened: as §3
Mus musculus [25] = test: Toxicity in PS mouse allografted with mouse P388 cells assessed as survival at 6.2 ug/kg after 4 days; format: organism-based; conditions: in vivo, 0.0062 mg/kg, 96 h; procedure, shortened: as §2
Mus musculus [26] = test: Toxicity in PS mouse allografted with mouse P388 cells assessed as change in body weight at 12.5 ug/kg relative to control; format: organism-based; conditions: in vivo, 0.0125 mg/kg; procedure, shortened: as §1
P388 [27] = test: Antitumor activity against mouse P388 cells allografted in PS mouse assessed as median survival time at 0.8 ug/kg relative to control; format: functional; procedure, shortened: as §3
Tubulin (Homo sapiens) = Tubulin (Homo sapiens) (UniProt P68371+Q9H4B7+P0DPH7+P68366+Q13509+Q71U36+P04350+Q3ZCM7+P07437+P68363+Q9BQE3+Q6PEY2+Q13885+Q9BVA1+Q9BUF5); test: Inhibition of brain tubulin polymerization (unknown origin) at 37 degC by spectrophotometry
Paracentrotus lividus = test: Antimitotic activity against sea urchin eggs assessed as drug level causing inhibition of mitosis; format: functional; conditions: Egg
Mus musculus [28] = test: Toxicity in PS mouse allografted with mouse P388 cells assessed as change in body weight at 0.4 ug/kg relative to control; format: organism-based; conditions: in vivo, 0.0004 mg/kg; procedure, shortened: as §4
Mus musculus [29] = test: Toxicity in PS mouse allografted with mouse P388 cells assessed as survival at 0.4 ug/kg after 4 days; format: organism-based; conditions: in vivo, 0.0004 mg/kg, 96 h; procedure, shortened: as §2
P388 [30] = test: Antitumor activity against mouse P388 cells allografted in PS mouse assessed as median survival time at 0.4 ug/kg relative to control; format: functional; procedure, shortened: as §3

Row | SMILES | Activity (Mus musculus [1]) | Activity (Mus musculus [2]) | Activity (Mus musculus [3]) | Activity (Mus musculus [5]) | Activity (Mus musculus [6]) | Activity (Mus musculus [7]) | T/C (P388 [8]) | T/C (P388 [9]) | Activity (Mus musculus [11]) | Activity (Mus musculus [12]) | Activity (Mus musculus [13]) | T/C (P388 [14]) | Activity (Mus musculus [15]) | EC50 (KB) | T/C (P388 [16]) | T/C (P388 [18]) | Activity (Mus musculus [19]) | T/C (P388 [20]) | Activity (Mus musculus [21]) | T/C (P388 [23]) | also measured
1 | C/C=C/C(=O)O[C@H]1CC(=O)N(C)c2cc(cc(OC)c2Cl)C/C(C)=C/C=C/[C@@H](OC)[C@@]2(O)C[C@H](OC(=O)N2)[C@@H](C)[C@@H]2O[C@@]12C | -1.7 g | Non-toxic | Non-toxic | Non-toxic | -3.6 g | Non-toxic | 210% | 150% | Non-toxic | -3.6 g | -3.5 g | 150% | Non-toxic | 0.23 ng/mL (≈ 0.363 nM) | 170% | 210% | -3 g | 173% | -4.5 g | 160% | Activity (Mus musculus [4]): -1.8 g; Activity (Mus musculus [10]): Non-toxic; Activity (Mus musculus [17]): -4.5 g; Activity (Mus musculus [22]): Non-toxic; T/C (P388 [24]): 210%; Activity (Mus musculus [25]): Non-toxic; Activity (Mus musculus [26]): -2.5 g; T/C (P388 [27]): 150%
2 | COc1cc2cc(c1Cl)N(C)C(=O)C[C@H](OC(=O)[C@H](C)N(C)C(C)=O)[C@]1(C)O[C@H]1[C@H](C)[C@@H]1C[C@@](O)(NC(=O)O1)[C@H](OC)/C=C/C=C(\C)C2 [MAYTANSINE] | -0.1 g | Non-toxic | Non-toxic | Non-toxic | -0.4 g | Non-toxic | <80% | 165% | Non-toxic | 0.6 g | 0.3 g | 155% | Non-toxic | 0.0061 ng/mL (≈ 0.00881 nM) | 190% | 125% | 1.3 g | 220% | 1.6 g | 195% | inhibition (Tubulin (Homo sapiens)): Active; Activity (Paracentrotus lividus): 1 ×10⁻⁷ mol/L; Activity (Mus musculus [28]): 1.7 g; Activity (Mus musculus [29]): Non-toxic; Activity (Mus musculus [17]): 1.4 g; Activity (Mus musculus [22]): Non-toxic; T/C (P388 [30]): 125%; Activity (Mus musculus [25]): Non-toxic; Activity (Mus musculus [26]): 1.6 g; T/C (P388 [27]): 145%
3 | COc1cc2cc(c1Cl)NC(=O)/C=C/C(C)=C/[C@H](C)[C@@H]1C[C@@](O)(NC(=O)O1)[C@H](OC)/C=C/C=C(\C)C2 | 1.4 g | Non-toxic | Non-toxic | Non-toxic | 0.8 g | Non-toxic | 120% | 95% | Non-toxic | -0.8 g | 1.8 g | 104% | Non-toxic | 2 ng/mL (≈ 3.87 nM) | <80% | 120% | 0.7 g | 108% | 1 g | 87% | inhibition (Tubulin (Homo sapiens)): Active; Activity (Mus musculus [4]): 1.2 g; Activity (Paracentrotus lividus): 1 ×10⁻⁸ mol/L; Activity (Mus musculus [10]): Non-toxic; T/C (P388 [24]): 104%; Activity (Mus musculus [25]): Non-toxic; Activity (Mus musculus [26]): 0.7 g
4 | CCC(=O)O[C@H]1CC(=O)N(C)c2cc(cc(OC)c2Cl)C/C(C)=C/C=C/[C@@H](OC)[C@@]2(O)C[C@H](OC(=O)N2)[C@@H](C)[C@@H]2O[C@@]12C | 1.3 g | Non-toxic | Toxic | Non-toxic | -2 g | Non-toxic | <80% | 131% | Non-toxic | -0.5 g | -0.9 g | 129% | Non-toxic | 0.21 ng/mL (≈ 0.338 nM) | 163% | 198% | -1 g | 153% | -0.8 g | 140% | inhibition (Tubulin (Homo sapiens)): Active; Activity (Mus musculus [4]): -3.5 g; Activity (Paracentrotus lividus): 1 nM; Activity (Mus musculus [10]): Toxic; Activity (Mus musculus [17]): -0.5 g; Activity (Mus musculus [22]): Non-toxic; T/C (P388 [24]): <80%; Activity (Mus musculus [25]): Non-toxic; Activity (Mus musculus [26]): -0.3 g; T/C (P388 [27]): 110%
